Our source for the ILS, Cures and T/C values is ChEMBL document CHEMBL1124260, “Synthesis and antitumor activity of quaternary ellipticine glycosides, a series of novel and highly active antitumor agents” (1988).

One may read the ILS as how much longer treated animals lived than controls. Low readings indicate a small benefit in survival, high ones a large benefit in survival. Usually T/C stands for the ratio of treated to control.

Where only a bound is given, the exact number is not on record here.

The subject of test [1] is Mus musculus. The test can be described thus: Antitumor activity against ip implanted L1210 leukemia in mouse after ip administration of 10 mg/kg for 5 days expressed as increase in mean life span. Conditions: Mus musculus, L1210, ip, 120 h, route intraperitoneal. In kind it is functional. A digest of the protocol: (§1)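 Drug was dissolved in 0.9% NaCl, diluted just before use and given ip once daily for 5 consecutive days, starting 24 h after transplant. ILS % = mean survival time of treated vs control mice, observed for 80 days.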

Test [2] relates to Mus musculus. In words: Number of survivors out of 6 ip implanted L1210 leukemia mouse tested after 80 days at 10 mg/kg. The test is classed as functional. Conditions: route intraperitoneal. A digest of the protocol: (§2)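 Female BDF1 mice implanted ip with ascitic fluid holding 10^5 L1210 cells. Saline-dissolved drug given ip daily on days 1-5, starting 24 h after implant. Six mice per dose group, followed 80 days. Survivors/total counted at day 80; ILS % from mean survival time vs controls.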

The subject of test [3] is Mus musculus. In words: Number of survivors out of 6 ip implanted L1210 leukemia mouse tested after 80 days at 20 mg/kg. The test is classed as functional. The following applies: route intraperitoneal. A digest of the protocol:
as §2

The subject of test [4] is Mus musculus. In words: Antitumor activity against ip implanted L1210 leukemia in mouse after ip administration of 20 mg/kg for 5 days expressed as increase in mean life span. The test is classed as functional. The following applies: 120 h, route intraperitoneal. A digest of the protocol:
as §1

In test [5] the test system is Mus musculus. In words: Number of survivors out of 6 ip implanted L1210 leukemia mouse tested after 80 days at 40 mg/kg. The test is classed as functional. The following applies: route intraperitoneal. The method in brief:
as §2

Test [6] deals with Mus musculus. In words: Antitumor activity against ip implanted L1210 leukemia in mouse after ip administration of 40 mg/kg for 5 days expressed as increase in mean life span. In kind it is functional. Conditions: 120 h, route intraperitoneal. A digest of the protocol: as §1
Test [7] has as its system Mus musculus. In words: Number of survivors out of 6 ip implanted P388 leukemia in mouse after ip administration of 20 mg/kg after 80 days. In kind it is functional. The following applies: route intraperitoneal. The method in brief: (§3)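 P388 leukemia, 10^6 ascitic cells implanted ip in female BDF1 mice. Drug in saline given ip for 5 consecutive days from 24 h after transplant. Groups of six per dose level. Survivors/total recorded at the 80-day end of observation; ILS % from treated/control mean survival time.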

Test [8] concerns Mus musculus. The test can be described thus: Inhibition of sc implanted syngeneic colon 38 carcinoma by ip administration at 30 mg/kg on 1, 3, 5, 7, 9 days measured as inhibition ratio. The test is classed as functional. The following applies: route intraperitoneal. A digest of the protocol:
(§4)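 Tumor homogenate (70 mg) implanted into the axillary region of female BDF1 mice. Drug dissolved in 0.9% NaCl and diluted with saline just before use, then given ip on days 1, 3, 5, 7 and 9. Tumor length and width were measured by caliper on day 20 after inoculation and converted to estimated weight. Result reported as treated vs control tumor weight, T/C %.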

For test [9], the system named is Mus musculus. In words: Inhibition of sc implanted syngeneic colon 38 carcinoma by ip administration at 40 mg/kg on 1, 3, 5, 7, 9 days measured as inhibition ratio. The following applies: route subcutaneous. The test is classed as functional. The method in brief: as §4
Test [10] concerns Mus musculus. The test can be described thus: Antitumor activity against ip implanted P388 leukemia in mouse after ip administration of 10 mg/kg for 5 days expressed as increase in mean life span. The test is classed as functional. The following applies: 120 h, route intraperitoneal. A digest of the protocol: (§5)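 Saline-dissolved drug was given ip daily for 5 consecutive days, beginning 24 h post-transplant. ILS % was calculated from treated vs control mean survival time over an 80-day observation period.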

Test [11] relates to Mus musculus. In words: Antitumor activity against ip implanted P388 leukemia in mouse after ip administration of 20 mg/kg for 5 days expressed as increase in mean life span. In kind it is functional. Conditions: 120 h, route intraperitoneal. A digest of the protocol:
as §5

The subject of test [12] is Mus musculus. The test can be described thus: Antitumor activity against ip implanted L1210 leukemia in mouse after ip administration of 30 mg/kg for 5 days expressed as increase in mean life span. In kind it is functional. The following applies: Mus musculus, L1210, ip, 120 h, route intraperitoneal. The method in brief: as §1
Test [13] relates to Mus musculus. The test can be described thus: Effect on ip implanted syngeneic B16 melanoma by ip administration for 9 days at 10 mg/kg was measured as increase in mean life span. Conditions: 216 h.
Test [14] relates to Mus musculus. The test can be described thus: Antitumor activity against ip implanted P388 leukemia in mouse after ip administration of 1.25 mg/kg for 5 days expressed as increase in mean life span. In kind it is functional. Conditions: 120 h, route intraperitoneal. The method in brief:
as §5

Test [15] deals with Mus musculus. In words: Antitumor activity against ip implanted L1210 leukemia in mouse after ip administration of 1.25 mg/kg for 5 days expressed as increase in mean life span. In kind it is functional. Conditions: 120 h, route intraperitoneal. A digest of the protocol: as §1
Test [16] has as its system Mus musculus. In words: Number of survivors out of 6 ip implanted L1210 leukemia in mouse after ip administration of 10 mg/kg after 80 days. The test is classed as functional. Conditions: route intraperitoneal. The method in brief: as §2
Test [17] deals with Mus musculus. In words: Effect on ip implanted syngeneic B16 melanoma by ip administration of 20 mg/kg for 9 days measured as increase in mean life span. Conditions: 216 h.
The subject of test [18] is Mus musculus. In words: Number of survivors out of 6 ip implanted P388 leukemia in mouse after ip administration of 5 mg/kg after 80 days. The test is classed as functional. The following applies: route intraperitoneal. A digest of the protocol: as §3
Test [19] deals with Mus musculus. The test can be described thus: Number of survivors out of 6 ip implanted L1210 leukemia mouse, tested after 80 days at 30 mg/kg. The test is classed as functional. Conditions: route intraperitoneal. A digest of the protocol:
as §2

The test system of test [20] is Mus musculus. The test can be described thus: Number of survivors out of 6 ip implanted L1210 leukemia in mouse after ip administration of 20 mg/kg after 80 days. In kind it is functional. The following applies: route intraperitoneal. The method in brief: as §2
Test [21] has as its system Mus musculus. The test can be described thus: Number of survivors out of 6 ip implanted L1210 leukemia in mouse after ip administration of 40 mg/kg after 80 days. In kind it is functional. The following applies: route intraperitoneal. A digest of the protocol:
as §2

In test [22] the test system is Mus musculus. The test can be described thus: Number of survivors out of 6 ip implanted P388 leukemia in mouse after ip administration of 40 mg/kg after 80 days. The following applies: route intraperitoneal. In kind it is functional. The method in brief:
as §3

Test [23] deals with Mus musculus. The test can be described thus: Antitumor activity against ip implanted P388 leukemia in mouse after ip administration of 5 mg/kg for 5 days expressed as increase in mean life span. The test is classed as functional. Conditions: 120 h, route intraperitoneal. A digest of the protocol: as §5
Test [24] deals with Mus musculus. The test can be described thus: Antitumor activity against ip implanted P388 leukemia in mouse after ip administration of 40 mg/kg for 5 days expressed as increase in mean life span. The test is classed as functional. Conditions: 120 h, route intraperitoneal. The method in brief: as §5
Test [25] has as its system Mus musculus. In words: Inhibition of sc implanted syngeneic colon 38 carcinoma by ip administration at 20 mg/kg on 1, 3, 5, 7, 9 days measured as inhibition ratio. The test is classed as functional. The following applies: route subcutaneous. The method in brief:
as §4

Test [26] concerns Mus musculus. In words: Effect on ip implanted syngeneic B16 melanoma by ip administration for 9 days at 5 mg/kg was measured as increase in mean life span. Conditions: 216 h.
For test [27], the system named is Mus musculus. The test can be described thus: Antitumor activity against ip implanted L1210 leukemia in mouse after ip administration of 5 mg/kg for 5 days expressed as increase in mean life span. The following applies: Mus musculus, L1210, ip, 120 h, route intraperitoneal. In kind it is functional. The method in brief:
as §1

For test [28], the system named is Mus musculus. In words: Number of survivors out of 6 ip implanted P388 leukemia in mouse after ip administration of 10 mg/kg after 80 days. In kind it is functional. The following applies: route intraperitoneal. A digest of the protocol:
as §3

Test [29] relates to Mus musculus. In words: Number of survivors out of 6 ip implanted L1210 leukemia mouse tested after 80 days at 5 mg/kg. In kind it is functional. The following applies: route intraperitoneal. A digest of the protocol:
as §2

In test [1], `Cc1c2cc[n+]([C@H]3O[C@H](CO)[C@@H](O)[C@H]3O)cc2c(C)c2c1[nH]c1ccc(O)cc12.[Br-]` registered an ILS at 10 mg/kg of 138%. This compound also yielded a Cures in test [2] of 0.
For `Cc1c2cc[n+]([C@H]3O[C@H](CO)[C@@H](O)[C@@H]3O)cc2c(C)c2c1[nH]c1ccc(O)cc12.[Br-]`, the Cures is given as 0 in test [3] and 2 in test [2]. The compound further displayed an ILS at 10 mg/kg in [1] greater than 379%. The ILS at 20 mg/kg in test [4] came to 91%.
Consider `Cc1c2cc[n+]([C@H]3O[C@@H](C)[C@H](O)[C@@H](O)[C@H]3O)cc2c(C)c2c1[nH]c1ccc(O)cc12.[Br-]`, for which the Cures in test [5] was 0. In test [6], this compound displayed an ILS at 40 mg/kg of 78%.
In turn, `Cc1c2cc[n+](C3O[C@@H](C)[C@H](O)[C@@H](O)[C@H]3O)cc2c(C)c2c1[nH]c1ccccc12.[Br-]` (some centres undefined) had a Cures in [5] of 0. In [6], this compound registered an ILS at 40 mg/kg of 40%.
In turn, `Cc1c2cc[n+]([C@@H]3O[C@H](CO)[C@@H](O)[C@@H](O)[C@H]3O)cc2c(C)c2c1[nH]c1ccc(O)cc12.[Br-]` had an ILS at 10 mg/kg in test [1] greater than 254%. This compound also came in with a Cures in test [2] of 1.
In turn, `Cc1c2cc[n+]([C@H]3OC[C@@H](O)[C@@H](O)[C@@H]3O)cc2c(C)c2c1[nH]c1ccc(O)cc12.[Br-]` yielded a Cures in test [3] of 3. The compound further showed an ILS at 20 mg/kg in test [4] greater than 606%.
Take `Cc1c2cc[n+]([C@@H]3OC[C@@H](O)[C@H](O)[C@@H]3O)cc2c(C)c2c1[nH]c1ccc(O)cc12.[Cl-]`: the Cures in test [7] is reported as 4; in [16] it was 1; in [18], 1; in [19], 5; in test [20] it was 1; in test [21] it was 4. In addition, the Cures in test [22] is given as 4; in [28], 2. Also, the T/C was 18% in [8], 5% in test [9] and 37% in test [25]. Further, the increase in life span (ILS) at 10 mg/kg in [10] is greater than 369%; in [13] it was 61%; in test [1], greater than 238%. Also, the increase in life span (ILS) at 20 mg/kg was greater than 585% in test [11], 87% in [17] and greater than 249% in test [4]. The compound also had an ILS at 30 mg/kg in test [12] greater than 786%. For the same compound, the results for the ILS at 1.25 mg/kg in [14] and in test [15] were 87% and 46%, respectively. In addition, the ILS at 40 mg/kg in test [6] was greater than 668%; in [24] it was greater than 526%. The ILS at 5 mg/kg in test [23] is greater than 212%; in test [26], 41%; in test [27], 68%.
Take `Cc1c2cc[n+]([C@H]3OC[C@@H](O)[C@H](O)[C@@H]3O)cc2c(C)c2c1[nH]c1ccc(O)cc12.[Cl-]`: the ILS at 10 mg/kg in test [1] was greater than 651%. This compound also showed a Cures in test [2] of 4.
Take `Cc1c2cc[n+](C3OC(CO)C(O)C(O)C3O)cc2c(C)c2c1[nH]c1ccccc12.[Br-]` (centres undefined): in test [5], the Cures stood at 0. The increase in lifespan (ILS) at 40 mg/kg in [6] was determined as 39%.
The compound `Cc1c2cc[n+](C3OC(C(N)=O)C(O)C(O)C3O)cc2c(C)c2c1[nH]c1ccc(O)cc12.[Br-]` (centres undefined) came in with a Cures in test [29] of 0. In test [27], this compound showed an ILS at 5 mg/kg of 49%.
In test [1], `Cc1c2cc[n+](C3CC(O)C(CO)O3)cc2c(C)c2c1[nH]c1ccc(O)cc12.[Cl-]` (centres undefined) registered an ILS at 10 mg/kg greater than 390%. Further, the Cures in test [2] was determined as 2.
`COc1ccc2[nH]c3c(C)c4cc[n+](C5OC(CO)C(O)C(O)C5O)cc4c(C)c3c2c1.[Br-]` (centres undefined) displayed an increase in life span (ILS) at 10 mg/kg in [1] of 14%. Besides, the Cures in test [2] is 0.
